According to PMC3079198 (Journal of the American Chemical Society, 2011):

What was measured:
[1] = system: H460 cells with wild type p53; test: Caspase-Glo 3/7 assay in H460 cells; type: cell-based, human; settings: 20 μM, 24 h
Method in brief: (§1)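 Human lung cancer cells, H460 (wild-type p53) and H1299 (p53 deleted), were exposed for 24 h to test compound at 20 μM. Controls were DMSO, a negative-control compound (20 μM) and a known MDM2 inhibitor as positive control (20 μM). Caspase 3/7 activity was then measured with the Caspase-Glo 3/7 assay kit.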

[2] = system: H1299 cells with deleted p53; test: Caspase-Glo 3/7 assay in H1299 cells; type: cell-based, human; settings: 20 μM, 24 h
Method in brief: as §1

## CC(C)(C)C[C@H]1N[C@@H](C(=O)NCCN2CCOCC2)[C@H](c2cccc(Cl)c2F)[C@@]12C(=O)Nc1cc(Cl)ccc12 [MI-63]
[1]
  induction of caspase 3/7 activity: ~5 fold
[2]
  effect on caspase 3/7 activity: no effect
